Active and inactive are the calls of the source. No cut-off for these calls is given here.
Key:
Candida albicans [1] = experiment: Synergistic antifungal activity against Candida albicans ATCC 90028 at 1.25 ug/ml after 48 hrs in presence of 2.5 ug/ml fluconazol by checkerboard assay relative to control; format: functional
Method in brief: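 Checkerboard microdilution (M27-A3) on C. albicans ATCC 90028 in RPMI 1640: fluconazole (80-1.25 µg/mL) crossed with tetrazole (80-1.25 µg/mL final), incubated at 35°C for 48 h. Growth by OD405 at 18 and 48 h, endpoint taken as 100% inhibition. FIC index = sum of the two agents' FICs; <1 synergism, >1 antagonism.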

Candida albicans [2] = experiment: Induction of apoptosis in Candida albicans ATCC 90028 protoplast assessed as viable cells at 16 ug/ml after 18 hrs Annexin V-FITC/propidium iodide staining based flow cytometry ( Rvb = 59.19 +/- 11%); format: functional
Candida albicans [3] = experiment: Induction of apoptosis in Candida albicans ATCC 90028 protoplast assessed as late apoptotic cells at 16 ug/ml after 18 hrs Annexin V-FITC/propidium iodide staining based flow cytometry ( Rvb = 0.20 +/- 0.28%); format: functional
Candida albicans [4] = experiment: Induction of necrosis in Candida albicans ATCC 90028 protoplast at 16 ug/ml after 18 hrs Annexin V-FITC/propidium iodide staining based flow cytometry (reference value: 40.48 +/- 16.81%); format: functional
[5] = Toxicity in Galleria mellonella larvae assessed as survival at 16 ug/ml after 96 hrs relative to control; format: organism-based; conditions: in vivo
Method in brief: (§1)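 Uninfected larvae, groups of 10, injected with compound in RPMI at 256, 16 or 0.0313 µg/mL; PBS-injected larvae as controls. Kept at 37°C in darkness up to 96 h, monitored daily; death is no response to physical stimuli. Mobility, cocoon formation, melanization and survival scored as health index. Three independent experiments, samples in duplicate; Wilcoxon signed-rank test vs control.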

[6] = Toxicity in Galleria mellonella larvae assessed as survival at 256 ug/ml after 96 hrs relative to control; format: organism-based; conditions: in vivo; method in brief: as §1
Candida albicans [7] = experiment: Induction of apoptosis in Candida albicans ATCC 90028 protoplast assessed as early apoptotic cells at 16 ug/ml after 18 hrs Annexin V-FITC/propidium iodide staining based flow cytometry ( Rvb = 0.13 +/- 0.06%); format: functional
[8] = Toxicity in Galleria mellonella larvae assessed as survival at 0.0313 ug/ml after 96 hrs relative to control; format: organism-based; conditions: in vivo; method in brief: as §1
Candida albicans [9] = experiment: Antifungal activity against Candida albicans ATCC 90028 assessed as growth inhibition at 100 ug/ml after 7 days in presence of sorbitol by M27-A3 microdilution method; format: functional, organism-based
Method in brief: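 Osmotic protection variant of M27-A3. Tetrazoles serially diluted (1.04-400 µg/mL) in Sabouraud dextrose broth; inoculum 1.7×10^3 CFU/mL in SDB with sorbitol at 0.8 M final. Plates at 35°C, read visually and at OD405 after 2 and 7 days; triplicate.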

Candida albicans [10] = experiment: Antifungal activity against Candida albicans ATCC 90028 assessed as total FIC index at 80 ug/ml in presence of fluconazol after 48 hrs by checkerboard-based XTT assay; format: functional
Method in brief: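 Checkerboard against strain ATCC 90028, inoculum per M27-A3: fluconazole 80-1.25 µg/mL on one axis, tetrazole 80-1.25 µg/mL on the other. Plates at 35°C for 48 h, then XTT metabolic reduction read at 475 nm (660 nm reference). Activity is the drop in mean absorbance against untreated growth control. FICs and their summed FIC index are taken at 50% reduction in metabolic activity.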

Candida albicans [11] = experiment: Antifungal activity against Candida albicans ATCC 90028 assessed as reduction in cell adherence to human Caco2 cells at 16 ug/ml preincubated for 2 hrs followed by compound washout and resuspended in RPMI medium measured after 18 hrs by colony counting assay relative to control; format: functional; design: scale not given: the % may be the effect or the level left
Method in brief: (§2)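 Yeasts grown 18 h in YEPD at 30°C, then exposed at 10^4/mL to compound in RPMI for 2 h at 35°C with shaking. Washed twice in PBS, resuspended in RPMI and added to Caco-2 monolayers (18 h culture in EMEM/10% FCS) for 2 h at 37°C, 5% CO2. Non-adherent cells rinsed off, Caco-2 lysed with water, and adherent yeasts counted as colonies on Sabouraud agar after 18 h at 30°C. Expressed as % of cells added versus untreated; three experiments.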

Candida albicans [12] = experiment: Antifungal activity against Candida albicans ATCC 90028 after 72 hrs in presence of ergosterol by M27-A3 microdilution method; format: functional; conditions: ATCC 90028, 72 h
Method in brief: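 Ergosterol-modified M27-A3 assay. Compounds at 512-1 µg/mL serially diluted in RPMI; the 10^3 CFU/mL inoculum is made in RPMI with ergosterol (dissolved in 10% DMSO/1% Tween 80, heated), giving 400 µg/mL ergosterol in the wells. Itraconazole and amphotericin B serve as controls. Plates at 35°C, read after 72 h. MIC is the lowest concentration without visible growth; triplicate on three days, geometric means.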

Candida albicans [13] = experiment: Induction of necrosis in Candida albicans ATCC 90028 biofilms assessed as loss of cell membrane integrity at 0.03 ug/ml after 18 hrs by propidium iodide/acridine orange staining based confocal laser scanning microscopic analysis; format: functional, organism-based
Method in brief: (§3)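 Caco-2-free model: the TR146 epithelial layer, 21 days post-seeding on filter inserts, was inoculated with 1.0–1.2×10^5/mL log-phase ATCC 90028 yeast. Biofilms were treated at 256, 16 or 0.0313 µg/mL for 18–48 h at 37°C in 5% CO2 and washed with PBS. Unfixed cells were stained with propidium iodide (5 µg/mL) and acridine orange, then imaged by confocal laser scanning microscopy.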

Candida albicans [14] = experiment: Induction of necrosis in Candida albicans ATCC 90028 biofilms at 256 ug/ml after 18 hrs by propidium iodide/acridine orange staining based confocal laser scanning microscopic analysis; format: functional, organism-based; method in brief: as §3
Candida albicans [15] = experiment: Induction of early apoptosis in Candida albicans ATCC 90028 biofilms at 256 ug/ml after 18 hrs by propidium iodide/acridine orange staining based confocal laser scanning microscopic analysis; format: functional, organism-based; method in brief: as §3
Candida albicans [16] = experiment: Antifungal activity against Candida albicans ATCC 90028 assessed as reduction in cell adherence to human Caco2 cells at 256 ug/ml preincubated for 2 hrs followed by compound washout and resuspended in RPMI medium measured after 18 hrs by colony counting assay relative to control; format: functional; design: scale not given: the % may be the effect or the level left; method in brief: as §2
Candida albicans [17] = experiment: Induction of necrosis in Candida albicans ATCC 90028 biofilms assessed as loss of cell membrane integrity at 16 ug/ml after 18 hrs by propidium iodide/acridine orange staining based confocal laser scanning microscopic analysis; format: functional, organism-based; method in brief: as §3
Candida albicans [18] = experiment: Induction of late apoptosis in Candida albicans ATCC 90028 biofilms assessed as formation of condense chromatin at 16 ug/ml after 18 hrs by propidium iodide/acridine orange staining based confocal laser scanning microscopic analysis; format: functional, organism-based; method in brief: as §3

| Compound | growth inhibition (GI) (Candida albicans [1]) | Activity (Candida albicans [2]) | Activity (Candida albicans [3]) | Activity (Candida albicans [4]) | survival at 96 h [5] | survival at 96 h [6] | Activity (Candida albicans [7]) | survival at 96 h [8] | growth inhibition (GI) (Candida albicans [9]) | fractional inhibitory concentration index (FICI) (Candida albicans [10]) | Activity (Candida albicans [11]) | MIC (Candida albicans [12]) | Activity (Candida albicans [13]) | Activity (Candida albicans [14]) | Activity (Candida albicans [15]) | Activity (Candida albicans [16]) | Activity (Candida albicans [17]) | Activity (Candida albicans [18]) |
| --- | --- | --- | --- | --- | --- | --- | --- | --- | --- | --- | --- | --- | --- | --- | --- | --- | --- | --- |
| ClCCCn1nnnc1-c1ccccc1Cl | 99.64% | 1.85% | 0.23% | 89.92% | 100% | 100% | 8% | 100% | inactive | >10 |  |  |  |  |  |  |  |  |
| Cc1ccc(-c2nnn(CCCN3CCOCC3)n2)cc1 | 99.23% |  |  |  |  |  |  |  |  | >6.25 | 14.18% |  |  |  |  |  |  |  |
| CCOC(=O)CCn1nnc(-c2ccccc2)n1 |  | 1.67% | 1.2% | 97.03% | 100% | 100% | 0.1% | 100% | Active |  | 65.41% | 64 µg/mL | Active | Active | Active | 59.12% | Active | Active |

Reference: ChEMBL document CHEMBL4145471, “New 1,5 and 2,5-disubstituted tetrazoles-dependent activity towards surface barrier of Candida albicans” (Eur J Med Chem, 2018)
